What was measured:
[1] = Inhibition of Hepatitis C virus genotype 1b Con1 NS5B Cdelta21 polymerase assessed as incorporation of [33P]-CTP into heteropolymer RNA template after 2 hrs; parameters: species or system Hepacivirus hominis; conditions: Con1, 2 h
Procedure, shortened: (§1)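 Each value is the mean of duplicate experiments run on two separate weighings of compound.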

[2] = Cytotoxicity against human HuH7 cells after 3 days by MTS assay; assay type: cell-based, Huh-7; procedure, shortened: as §1
Hepatitis C virus = assay: Antiviral activity against Hepatitis C virus genotype 1b Con1 infected in human HuH7 cells assessed as inhibition of viral RNA replication after 3 by real time PCR analysis; assay type: functional, organism-based, Hepacivirus hominis, Huh-7; procedure, shortened: as §1
[3] = Hepatitis C virus, Con1, Huh-7, read-out: EC50

SMILES	IC50 [1]	CC50 at 72 h [2]	EC50 (Hepatitis C virus; [3])	EC50 (Hepatitis C virus; huh-7)
CC(C)c1ccc(NC(=O)c2cccnc2)c(N2CCN(c3ccccn3)CC2)c1	7.3 µM	> 50 µM	> 50 µM	
CC(C)c1ccc(NC(=O)c2ccc(C(F)(F)F)nc2)c(N2CCN(c3cnccn3)CC2)c1	> 20 µM			
COc1ncccc1C(=O)Nc1ccc(C(C)C)cc1N1CCN(c2cnccn2)CC1	> 20 µM			
CC(C)c1ccc(NC(=O)c2cccnc2-c2ccccc2)c(N2CCN(c3cnccn3)CC2)c1	> 200 µM	15 µM		ND(toxic)
CC(C)c1ccc(NC(=O)c2cnc3[nH]ccc3c2)c(N2CCN(c3cnccn3)CC2)c1	> 20 µM			
Cc1csc(N2CCN(c3cc(C(C)C)ccc3NC(=O)c3cccnc3)CC2)n1	3.9 µM	27 µM	6 µM	
Cc1ncccc1C(=O)Nc1ccc(C(C)C)cc1N1CCN(c2ccncn2)CC1	0.1 µM	20 µM	1.1 µM	
Cc1cnc(C(=O)Nc2ccc(C(C)C)cc2N2CCN(c3cnccn3)CC2)cn1	> 20 µM			
Cc1occc1C(=O)Nc1ccc(C(C)C)cc1N1CCN(c2cnccn2)CC1	15 µM			
CC(C)c1ccc(NC(=O)c2cccnc2)c(N2CCN(S(C)(=O)=O)CC2)c1	> 200 µM			
Cc1cncc(N2CCN(c3cc(C(C)C)ccc3NC(=O)c3cccnc3)CC2)n1	0.5 µM	23 µM		ND(toxic)
Cc1nc(Br)sc1C(=O)Nc1ccc(C(C)C)cc1N1CCN(c2cnccn2)CC1	3 µM	> 10 µM	> 10 µM	
C=C(C)c1ncccc1C(=O)Nc1ccc(C(C)C)cc1N1CCN(c2cnccn2)CC1	> 200 µM			
Cc1nc(N(C)C)sc1C(=O)Nc1ccc(C(C)C)cc1N1CCN(c2cnccn2)CC1	10 µM	> 10 µM	6.9 µM	
CC(C)c1ccc(NC(=O)c2cccnc2F)c(N2CCN(c3cnccn3)CC2)c1	2.2 µM	17 µM		ND(toxic)
Cc1ccnc(N2CCN(c3cc(C(C)C)ccc3NC(=O)c3cccnc3)CC2)n1	1.5 µM	14 µM		ND(toxic)
CC(C)c1ccc(NC(=O)c2ccnc(NC(=O)C(C)(C)C)c2)c(N2CCN(c3cnccn3)CC2)c1	> 20 µM			
CC(C)c1ccc(NC(=O)c2cccnc2)c(N2CCN(C(=O)OC(C)(C)C)CC2)c1	> 200 µM			
CC(C)c1ccc(NC(=O)c2cccnc2C(F)(F)F)c(N2CCN(c3cnccn3)CC2)c1	2.3 µM	4.5 µM		ND(toxic)

SMILES	IC50 [1]	CC50 at 72 h [2]	EC50 (Hepatitis C virus; [3])	EC50 (Hepatitis C virus; huh-7)
CC(C)c1ccc(NC(=O)c2cncnc2)c(N2CCN(c3cnccn3)CC2)c1	> 20 µM			
Cc1nccc(N2CCN(c3cc(C(C)C)ccc3NC(=O)c3cccnc3)CC2)n1	0.16 µM	25 µM		ND(toxic)
Cc1nocc1C(=O)Nc1ccc(C(C)C)cc1N1CCN(c2cnccn2)CC1	> 200 µM			
Cc1ncoc1C(=O)Nc1ccc(C(C)C)cc1N1CCN(c2cnccn2)CC1	14 µM			
O=C(Nc1ccc(C2CC2)cc1N1CCN(c2cnccn2)CC1)c1cccnc1	12 µM			
CC(C)c1ccc(NC(=O)C2CCOCC2)c(N2CCN(c3cnccn3)CC2)c1	> 20 µM			
Cc1cnc(N2CCN(c3cc(C(C)C)ccc3NC(=O)c3cccnc3)CC2)s1	15 µM			
CC(C)c1ccc(NC(=O)c2ccnnc2)c(N2CCN(c3cnccn3)CC2)c1	> 20 µM			
CC(C)c1ccc(NC(=O)c2ccccn2)c(N2CCN(c3cnccn3)CC2)c1	> 20 µM			
CC(C)c1ccc(NC(=O)c2cccnc2N)c(N2CCN(c3cnccn3)CC2)c1	1 µM	30 µM		ND(toxic)
Cc1ccc(C(=O)Nc2ccc(C(C)C)cc2N2CCN(c3cnccn3)CC2)cn1	14 µM	11 µM		ND(toxic)
CC(C)c1ccc(NC(=O)c2cccnc2)c(N2CCN(c3cnccn3)CC2)c1	3 µM	54 µM	20 µM	
CC(C)c1ccc(NC(=O)c2ccsc2)c(N2CCN(c3cnccn3)CC2)c1	7 µM	28 µM	6.5 µM	
CC(C)c1ccc(NC(=O)c2cccc(O)n2)c(N2CCN(c3cnccn3)CC2)c1	46 µM	17 µM		ND(toxic)
CC(C)c1ccc(NC(=O)c2cccnc2)c(N2CCN(c3nccs3)CC2)c1	2.5 µM	> 50 µM	> 50 µM	
CC(C)c1ccc(NC(=O)c2cccnc2C2CC2)c(N2CCN(c3cnccn3)CC2)c1	2 µM	21 µM		ND(toxic)
CNCC(=O)N1CCN(c2cc(C(C)C)ccc2NC(=O)c2cccnc2)CC1	> 200 µM			
CC(C)c1ccc(NC(=O)c2cccnc2)c(N2CCN(c3cncc(C4CC4)n3)CC2)c1	1 µM	1 µM		ND(toxic)
CC(C)c1ccc(NC(=O)c2cccnc2)c(N2CCN(c3nsc(Cl)n3)CC2)c1	5 µM	> 10 µM	> 10 µM	

SMILES	IC50 [1]	CC50 at 72 h [2]	EC50 (Hepatitis C virus; [3])	EC50 (Hepatitis C virus; huh-7)
Cc1oncc1C(=O)Nc1ccc(C(C)C)cc1N1CCN(c2cnccn2)CC1	13 µM			
CC(C)c1ccc(NC(=O)c2cnc3ccccc3c2)c(N2CCN(c3cnccn3)CC2)c1	6.7 µM	6 µM	1.8 µM	
CC(C)c1ccc(NC(=O)c2cccnc2O)c(N2CCN(c3cnccn3)CC2)c1	> 200 µM			
CC(C)c1ccc(NC(=O)c2cccnc2)c(N2CCN(c3ncccn3)CC2)c1	2.3 µM	37 µM		ND(toxic)
Cc1c(F)cc(C(=O)Nc2ccc(C(C)C)cc2N2CCN(c3cnccn3)CC2)cc1F	5.6 µM	> 50 µM	> 50 µM	
CC(C)c1ccc(NC(=O)c2cccnc2)c(N2CCN(c3cncc(-c4ccccc4)n3)CC2)c1	17 µM			
CC(C)c1ccc(NC(=O)c2cccnc2)c(N2CCN(c3ccncn3)CC2)c1	0.56 µM	27 µM		ND(toxic)
CCOC(=O)c1ccc(NC(=O)c2cccnc2)c(N2CCN(c3cnccn3)CC2)c1	> 5 µM			
CC(C)c1ccc(NC(=O)c2cccnc2)c(N2CCN(C(=O)CN(C)C)CC2)c1	> 200 µM			
CSCc1nccc(N2CCN(c3cc(C(C)C)ccc3NC(=O)c3cccnc3C)CC2)n1	0.027 µM	19 µM	2.2 µM	
Cc1c(F)ccc(F)c1C(=O)Nc1ccc(C(C)C)cc1N1CCN(c2cnccn2)CC1	54 µM	11 µM		ND(toxic)
Cc1cncc(C(=O)Nc2ccc(C(C)C)cc2N2CCN(c3cnccn3)CC2)c1	2.3 µM	13 µM		ND(toxic)
Cc1ncsc1C(=O)Nc1ccc(C(C)C)cc1N1CCN(c2cnccn2)CC1	0.58 µM	25 µM		ND(toxic)
O=C(Nc1ccc(Br)cc1N1CCN(c2cnccn2)CC1)c1cccnc1	> 20 µM			
Cc1n[nH]cc1C(=O)Nc1ccc(C(C)C)cc1N1CCN(c2cnccn2)CC1	> 200 µM			
CC(C)c1ccc(NC(=O)C2CCOC2)c(N2CCN(c3cnccn3)CC2)c1 (stereo not drawn)	20 µM			
CC(C)c1ccc(NC(=O)C2CCCNC2)c(N2CCN(c3cnccn3)CC2)c1 (stereo not drawn)	> 200 µM			
CC(C)c1ccc(NC(=O)c2cnccc2C(F)(F)F)c(N2CCN(c3cnccn3)CC2)c1	> 20 µM			
CC(C)c1ccc(NC(=O)c2cccnc2)c(N2CCN(C(=O)Nc3ccccc3)CC2)c1	> 100 µM			

Reference: ChEMBL document CHEMBL2010780, “Pyridine Carboxamides: Potent Palm Site Inhibitors of HCV NS5B Polymerase” (ACS Med Chem Lett, 2010)
